A short description of data set [1]: its hydrolysis half life in human plasma (pH 7.4). The class given is ADME, organism-based. Summed up: (§1)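 Prodrug in acetonitrile or dioxane added to 0.05 M phosphate buffer pH 7.40 containing 80% human or rat plasma, about 0.04 mg/mL initial, at 37 or 25 °C. Aliquots quenched and deproteinized with 0.05 M methanolic HCl, centrifuged, then analysed by reversed-phase HPLC with diode-array detection. First-order constants from ln plots of drug or prodrug concentration vs time.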

A short description of data set [2]: its hydrolysis half life in rat plasma (pH 7.4). It counts as ADME, organism-based. Summed up:
as §1

Data set [3] can be described thus: Compound was evaluated for its hydrolysis half life obtained from the relation Kobs was measured in a pH 7.4 phosphate buffer at 37 degree C (micro = 0.5 M ). The class given is ADME. The conditions noted are these: for half-life: phosphate buffer. Summed up: (§2)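 Prodrug hydrolysed in pH 7.40 phosphate buffer at 37 °C (some runs at 25 °C) and monitored by UV spectrophotometry until product formation, about 10 half-lives. First-order kobsd from ln(OD) vs time, with pH checked before and after. Half-life taken as 0.693/kobsd.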

A short description of data set [4]: Compound was evaluated for its rate constant (Kp) which are average values of Kobs measured in the pH range 10-11 at 25 degree C (micro = 0.5 M ). It counts as ADME. Summed up:
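Spectrophotometric hydrolysis in aqueous NaOH or carbonate/borax buffers, 25 °C, ionic strength 0.5 M. kp is the average of kobsd values measured over pH 10-11 (the pH-independent plateau). kobsd came from first-order ln(OD) vs time plots. Error in each rate constant about ±3%.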

Data set [5] in a line: Compound was evaluated for pKa. It counts as physicochemical. Summed up: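 Apparent kinetic pKa obtained by fitting the pH-rate profile (log kobsd vs pH, UV-monitored hydrolysis in NaOH and carbonate, borax, Tris or phosphate buffers) to a rate law combining the pH-independent constant with the acid dissociation constant of the prodrug hydroxyl.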
The nature of data set [6]: its hydrolysis half life in phosphate buffer (pH 7.4). The class given is ADME. Summed up:
as §2

Data set [7] in a line: its bimolecular rate constant (KOH) at 25 degree C (m = 0.5). The class given is ADME. Summed up: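 Hydrolysis followed by UV spectrophotometry in aqueous NaOH or buffer (carbonate, borax, Tris, phosphate) at 25 °C, ionic strength 0.5 M. Second-order constant kOH taken from the linear plot of kobsd vs [OH-] over the pH-dependent region. kobsd came from ln(OD) vs time plots. pH in the cell was read before and after reaction.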

The structures appear in SMILES notation.

The term pKa denotes the negative logarithm of the acid dissociation constant. The low end stands for a stronger acid or weaker base, the high end for a weaker acid or stronger base. For the molecule `O=C(Nc1cc(Cl)ccc1O)OCC(Cl)(Cl)Cl`, the half-life was 10.1 min in data set [1] (read-out: T1/2), 7.5 min in data set [2] (read-out: T1/2) and 276000 min in data set [3]. This molecule displayed a Kp in data set [4] of 1.14 s⁻¹. Moreover, the pKa in data set [5] stood at 12.7.
As for `CC(=O)Nc1cccc(OC(=O)Nc2cc(Cl)ccc2O)c1`, in data set [3], the half-life is 0.125 min. In data set [4], this molecule came in with a Kp of 0.279 s⁻¹. In data set [5], this molecule came in with a pKa of 9.38.
With `CC(=O)Nc1ccc(OC(=O)Nc2cc(Cl)ccc2O)cc1`, the half-life in data set [1] was found to be 1.1 min; in data set [2], 0.833 min; in data set [3], 0.118 min; in data set [6] it was 0.118 min. The molecule further had a Kp in data set [4] of 0.205 s⁻¹. The same molecule gave a pKa in data set [5] of 9.49.
In data set [3], `CC(C)(C)OC(=O)Nc1ccc(OC(=O)Nc2cc(Cl)ccc2O)cc1` returned a half-life of 0.187 min. Moreover, the Kp in data set [4] came out at 0.184 s⁻¹. Besides, in data set [5], the pKa was 9.8.
In data set [3], `O=C(Nc1cc(Cl)ccc1O)Oc1cccc(Cl)c1` had a half-life of 0.0634 min. In data set [4], this molecule yielded a Kp of 0.503 s⁻¹. In addition, in data set [5], the pKa came out at 9.02.
`COc1ccccc1OCC(CNC(=O)Oc1ccc(NC(C)=O)cc1)OC` (configuration not stated): the half-life in data set [1] (read-out: T1/2) amounted to 134 min; in data set [2] (read-out: T1/2), 153 min; in data set [6] it was 502 min.
Regarding `COc1ccc(Cl)cc1NC(=O)Oc1ccc(NC(C)=O)cc1`, the KOH in data set [7] worked out at 510 M⁻¹ s⁻¹.
Take `CC(=O)Nc1ccc(OC(=O)Nc2ccc(C(=O)c3ccccc3)cc2O)cc1`: the half-life is 1 min in data set [1], 0.233 min in data set [2], 0.0965 min in data set [3] and 0.097 min in data set [6]. Also, the Kp in data set [4] was found to be 0.119 s⁻¹. Also, the pKa in data set [5] came to 9.49.
For `C#CCOC(=O)Nc1cc(Cl)ccc1O`, the T1/2 in data set [3] (buffer) was 108 min. The same molecule displayed a Kp in data set [4] of 0.00025 s⁻¹. In data set [5], this molecule yielded a pKa of 13.6.
With `COc1ccccc1OCC(O)CNC(=O)Oc1ccc(NC(C)=O)cc1` (configuration not stated), the half-life in data set [1] (read-out: T1/2) amounted to 59 min; in data set [2] (read-out: T1/2), 58 min; in data set [6] it was 371 min. The molecule also returned a KOH in data set [7] of 10.5 M⁻¹ s⁻¹.
On to `O=C(Nc1cc(Cl)ccc1O)OCC(Cl)Cl`, for which the values for the half-life in data set [1] (read-out: T1/2), in data set [2] (read-out: T1/2) and in data set [3] were 105 min, 53.8 min and 42.5 min, respectively. Moreover, in data set [4], the Kp stood at 0.000806 s⁻¹. Moreover, the pKa in data set [5] came to 13.2.
`COc1ccc(OC(=O)Nc2cc(Cl)ccc2O)cc1` registered a half-life in data set [3] of 0.37 min. The Kp in data set [4] is 0.0976 s⁻¹. This molecule also gave a pKa in data set [5] of 10.2.
In the case of `CC(=O)Nc1ccc(OC(=O)Nc2cc(C(=O)c3ccccc3)ccc2O)cc1`, the half-life was 10.2 min in data set [1] (read-out: T1/2), 2.9 min in data set [2] (read-out: T1/2), 0.233 min in data set [3] and 0.233 min in data set [6]. In data set [4], the Kp amounted to 0.0221 s⁻¹. The pKa in data set [5] worked out at 9.49.
Turning to `CC#CCOC(=O)Nc1cc(Cl)ccc1O`, the Kp in data set [4] is 5.93e-06 s⁻¹. In data set [5], the pKa was 14.2.
As for `CC(=O)Nc1ccc(OC(=O)NCC(O)COc2cc(C)cc(C)c2)cc1` (configuration not stated), the results for the half-life in data set [1] (read-out: T1/2), in data set [2] (read-out: T1/2) and in data set [6] were 45 min, 62 min and 416 min, respectively.
`Cl.Nc1ccc(OC(=O)Nc2cc(Cl)ccc2O)cc1` registered a half-life in data set [3] of 0.383 min. Also, in data set [4], the Kp amounted to 0.0806 s⁻¹. Also, the pKa in data set [5] is 10.4.
`O=C(Nc1cc(Cl)ccc1O)OCCCl` displayed a Kp in data set [4] of 2.75e-06 s⁻¹. This molecule gave a pKa in data set [5] of 14.3.
For `O=C(Nc1cc(Cl)ccc1O)Oc1ccccc1`, the half-life in data set [3] was 0.2 min. The molecule further had a Kp in data set [4] of 0.169 s⁻¹. Moreover, the pKa in data set [5] is 10.
As to `COC(=O)Nc1cc(Cl)ccc1O`, the half-life in data set [3] was 105000 min. The Kp in data set [4] came to 1.05e-06 s⁻¹. In data set [5], this molecule yielded a pKa of 15.5.
In data set [3], `CCOC(=O)Nc1cc(Cl)ccc1O` showed a half-life of 418000 min. For the same molecule, the Kp in data set [4] stood at 8.63e-07 s⁻¹. For the same molecule, the pKa in data set [5] was 16.
As to `O=C(Nc1cc(Cl)ccc1O)Oc1cccc(C(F)(F)F)c1`, the half-life in data set [3] is 0.0518 min. This molecule yielded a Kp in data set [4] of 0.7 s⁻¹. The pKa in data set [5] was 8.97.
Regarding `O=C(Nc1cc(Cl)ccc1O)OCC(F)(F)F`, the half-life in data set [3] was 2.58 min. In data set [4], this molecule yielded a Kp of 0.014 s⁻¹. Besides, the pKa in data set [5] was determined as 12.4.
Turning to `CNC(=O)Oc1ccc(NC(C)=O)cc1`, the KOH in data set [7] worked out at 11.5 M⁻¹ s⁻¹.

These data come from ChEMBL document CHEMBL1128454, “Cyclization-activated prodrugs: N-(substituted 2-hydroxyphenyl and 2-hydroxypropyl)carbamates based on ring-opened derivatives of active benzoxazolones and oxazolidinones as mutual prodrugs of acetaminophen” (J Med Chem, 1995).
